Bioassay records: PubChem BioAssay, several laboratories
CCR6 antagonist: CCR6 (human) receptor antagonism; inhibition, % at 20 µM; CHO-K1 CCR6 PathHunter beta-arrestin, luminescence, CCL20-stimulated; P51684; 340,000 compounds, 0.49% hits;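 active = compounds whose inhibition of the agonist-driven luminescence signal at 20 µM reaches about 50%, limit read from the data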;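 also: cells stimulated with CCL20 at 14 nM final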
APJ antagonist: APJ receptor antagonism | inhibition, % at 20 µM | AID 2521 | 330,000 compounds, 0.32% hits | CHO-K1 APJ beta-arrestin complementation, luminescence | P35414;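 active = inhibition above about 40% at 20 µM, limit read from the data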;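 also: cells challenged with 10 nM apelin-13 agonist together with compound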
Target sequence (P35414 whole entry, looked up): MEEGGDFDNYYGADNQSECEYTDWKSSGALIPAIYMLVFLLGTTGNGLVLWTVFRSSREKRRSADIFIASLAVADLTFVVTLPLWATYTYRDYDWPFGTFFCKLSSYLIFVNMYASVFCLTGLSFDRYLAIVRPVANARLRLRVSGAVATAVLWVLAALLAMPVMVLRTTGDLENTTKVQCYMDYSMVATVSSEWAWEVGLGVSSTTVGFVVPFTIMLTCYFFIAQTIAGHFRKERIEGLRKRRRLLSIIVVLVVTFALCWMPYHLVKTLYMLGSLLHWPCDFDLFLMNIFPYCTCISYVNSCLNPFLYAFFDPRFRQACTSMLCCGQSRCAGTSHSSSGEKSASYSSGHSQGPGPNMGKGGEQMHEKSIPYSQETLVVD
CXCR6 block: blocks human CXCR6 beta-arrestin recruitment; O00574; inhibition, % at 20 µM; AID 602244; 360,000 compounds, 0.36% hits; CHO-K1 PathHunter CXCR6 beta-arrestin, luminescence; in the data active = inhibition above about 34%, passing the limit was not always enough;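 also: antagonist mode with CXCL16 agonist at 10 nM final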
GAA850 FXN act: frataxin GAA850 promoter activation; 360,000 compounds, 0.56% hits; HEK293 lucGAA850 FXN promoter luciferase reporter, 24 h; percent of 10 µM SAHA response; activation, % at 6 µM;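 active = activation above the average of all compounds screened plus 3 SD, cutoff fixed separately per campaign, cut at about 7.5% in these data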
APJ agonist: agonists of human APJ apelin receptor; P35414; CHO-K1 APJ PathHunter beta-arrestin, luminescence; 0% DMSO wells, 100% apelin; activation, % at 20 µM; 330,000 compounds, 0.11% hits;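 active = activation more than six SD over the plate average, tested at 20 µM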
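Assay system: CHO-K1 APJ beta-arrestin complementation cell line / Compound: single test compound dose, 20 µM final, 1% DMSO / Times: overnight seeding, 90 min compound at 25 °C, 1 h detection / Technique: beta-gal luminescence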
EBI2 antag: blocks human EBI2 receptor beta-arrestin signaling; P32249; EBI2 beta-arrestin recruitment, luminescence, 7a,25-OHC stimulated; 360,000 compounds, 0.81% hits; inhibition, % at 5 µM; in the data active = inhibition above about 38%;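 also: enzyme fragment complementation signal reports receptor beta-arrestin coupling in cells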
Numbers stand for hits. Compounds with a hit are over-represented: about 2% of the library has one in this group of screens.

What do the screens show for `Cc1sc(/C=C2\C(=O)ON=C2c2ccccc2)cc1Br`?
APJ antagonist: inactive; APJ agonist: inactive

What do the screens show for `COCCn1c(NC(=S)NC(=O)C23CC4CC(CC(C4)C2)C3)cc(=O)[nH]c1=O`?
CCR6 antagonist: inactive; APJ antagonist: inactive; CXCR6 block: inactive; GAA850 FXN act: 12.0; APJ agonist: inactive; EBI2 antag: inactive

What do the screens show for `COc1cc(/C=C2/CC/C(=C/c3ccc(O)c(OC)c3)C2=O)ccc1O`?
CCR6 antagonist: 61.5; APJ antagonist: inactive; CXCR6 block: 55.4; GAA850 FXN act: inactive; APJ agonist: inactive; EBI2 antag: inactive

Results for O=[N+]([O-])/C=C/c1c(OCc2ccccc2)ccc2ccccc12 ?
APJ antagonist: inactive; CXCR6 block: 36; GAA850 FXN act: inactive; APJ agonist: inactive; EBI2 antag: inactive

What do the screens show for `C=C1CC2(OC1=O)c1ccccc1CCc1ccccc12`?
CCR6 antagonist: 67.8; CXCR6 block: 45.1; GAA850 FXN act: inactive; EBI2 antag: inactive

Results for CC(C)(C)C(=O)NC(=S)NNC(=O)c1sc2ccccc2c1Cl ?
CCR6 antagonist: 73; APJ antagonist: inactive; CXCR6 block: 62; GAA850 FXN act: inactive; APJ agonist: inactive; EBI2 antag: inactive

How did COC1=C(Br)C(=O)c2nc(C)ccc2C1=O do in these assays?
CXCR6 block: 43.5; GAA850 FXN act: inactive; EBI2 antag: inactive

How did COc1cc(C=C2C(=O)c3ccccc3C2=O)ccc1O do in these assays?
CCR6 antagonist: inactive; APJ antagonist: 61.3; CXCR6 block: inactive; GAA850 FXN act: inactive; APJ agonist: inactive; EBI2 antag: inactive

Results for CCCCn1c(=O)[nH]c(=O)c2c1nc(Cn1ncc(Cl)c(Cl)c1=O)n2CCC ?
CCR6 antagonist: inactive; APJ antagonist: inactive; CXCR6 block: inactive; GAA850 FXN act: inactive; APJ agonist: inactive; EBI2 antag: inactive

What do the screens show for `Cc1ccsc1C1Nc2ccc3ncccc3c2C2=C1C(=O)CCC2` (centres undefined)?
CCR6 antagonist: inactive; APJ antagonist: inactive; CXCR6 block: inactive; GAA850 FXN act: inactive; APJ agonist: inactive; EBI2 antag: 70

Results for Cn1c(C(=O)N2CCN(c3ccccn3)CC2)cc2ccccc21 ?
CCR6 antagonist: inactive; APJ antagonist: inactive; CXCR6 block: inactive; GAA850 FXN act: inactive; APJ agonist: inactive; EBI2 antag: inactive

How did C/C(=N/Nc1cc(-c2ccccc2)nc(-c2ccccc2)n1)c1ccc(O)cc1 do in these assays?
CCR6 antagonist: inactive; APJ antagonist: inactive; CXCR6 block: inactive; GAA850 FXN act: inactive; APJ agonist: inactive; EBI2 antag: 60.1

Results for Cc1cc2c(cc1C)NC(c1c(C)n(C)n(-c3ccccc3)c1=O)C1=C(CC(C)(C)CC1=O)N2 (centres undefined) ?
CCR6 antagonist: 77.1; APJ antagonist: inactive; CXCR6 block: inactive; GAA850 FXN act: inactive; APJ agonist: inactive; EBI2 antag: inactive

How did CC(=O)Oc1oc(-c2ccccc2)nc1/C=N/c1ccccn1 do in these assays?
CCR6 antagonist: 51.5; APJ antagonist: inactive; CXCR6 block: inactive; GAA850 FXN act: inactive; APJ agonist: inactive; EBI2 antag: inactive

How did CCOc1cc(/C=C2\C(=O)ON=C2C)ccc1OCc1ccccc1 do in these assays?
CCR6 antagonist: inactive; APJ antagonist: inactive; CXCR6 block: inactive; GAA850 FXN act: inactive; APJ agonist: 9.7; EBI2 antag: inactive

What do the screens show for `CC(=O)N1CCOc2ccc(S(=O)(=O)N3CCC(C(=O)Nc4ccc(C)cc4)CC3)cc21`?
CCR6 antagonist: inactive; APJ antagonist: inactive; CXCR6 block: inactive; GAA850 FXN act: inactive; APJ agonist: inactive; EBI2 antag: inactive

How did CCOC(=O)CSC1=NC(=O)/C(=C/c2ccc(Br)cc2)S1 do in these assays?
CCR6 antagonist: 59.0; APJ antagonist: inactive; CXCR6 block: inactive; GAA850 FXN act: inactive; APJ agonist: inactive; EBI2 antag: inactive

What do the screens show for `CCC(/C=C1\Sc2ccc(OC)cc2N1CC)=C\c1sc2ccc(OC)cc2[n+]1CCCS(=O)(=O)[O-]`?
CCR6 antagonist: 76.9; APJ antagonist: inactive; CXCR6 block: inactive; GAA850 FXN act: inactive; APJ agonist: inactive; EBI2 antag: inactive

How did O=c1c2ccccc2n(Cc2ccc(Cl)cc2)c(=O)n1Cc1ccco1 do in these assays?
CCR6 antagonist: inactive; APJ antagonist: inactive; CXCR6 block: inactive; GAA850 FXN act: inactive; APJ agonist: inactive; EBI2 antag: 76.6

What do the screens show for `CCCCC1C(=O)N(c2ccccc2)N(c2ccc(O)cc2)C1=O` (centres undefined)?
CCR6 antagonist: 57.5; APJ antagonist: inactive; CXCR6 block: 42.9; GAA850 FXN act: inactive; APJ agonist: inactive; EBI2 antag: inactive

How did CC(NC(=O)/C(C#N)=C/c1ccc(Cl)c([N+](=O)[O-])c1)c1ccccc1 (centres undefined) do in these assays?
CCR6 antagonist: 92.5; APJ antagonist: inactive; APJ agonist: inactive

How did Cc1ccccc1OCCCN1C(=O)C(=O)c2cccc(C)c21 do in these assays?
CCR6 antagonist: 58; APJ antagonist: 48; CXCR6 block: inactive; GAA850 FXN act: inactive; APJ agonist: inactive; EBI2 antag: inactive

What do the screens show for `O=C(/C=C/c1cccc([N+](=O)[O-])c1)N1CCN(c2ccc(F)cc2)CC1`?
CCR6 antagonist: inactive; APJ antagonist: inactive; CXCR6 block: inactive; GAA850 FXN act: inactive; APJ agonist: inactive; EBI2 antag: inactive

What do the screens show for `O=C(C1CCN(S(=O)(=O)c2ccc(Br)s2)CC1)N1CCCCC1`?
CCR6 antagonist: inactive; APJ antagonist: inactive; CXCR6 block: inactive; GAA850 FXN act: inactive; APJ agonist: inactive; EBI2 antag: inactive

What do the screens show for `COc1ccc(C(=O)/C=C/C(=O)N(CC(=O)NC2CCCCC2)Cc2cccs2)c(O)c1`?
CCR6 antagonist: 92.3; APJ antagonist: inactive; CXCR6 block: 72.3; GAA850 FXN act: inactive; APJ agonist: inactive; EBI2 antag: inactive

Results for CC(=O)Nc1ccc(S(=O)(=O)N2CCC(C(=O)c3ccc(F)cc3)CC2)cc1 ?
CCR6 antagonist: inactive; APJ antagonist: inactive; CXCR6 block: inactive; GAA850 FXN act: inactive; APJ agonist: inactive; EBI2 antag: inactive

What do the screens show for `Cc1cccc2c1N(CCCOc1ccc(C(C)(C)C)cc1)C(=O)C2=O`?
CCR6 antagonist: 51; APJ antagonist: inactive; CXCR6 block: inactive; GAA850 FXN act: inactive; APJ agonist: inactive; EBI2 antag: inactive

How did Cc1cccc(N(O)C(=O)Nc2cccc(Cl)c2)c1 do in these assays?
CCR6 antagonist: inactive; APJ antagonist: inactive; CXCR6 block: inactive; GAA850 FXN act: inactive; APJ agonist: inactive; EBI2 antag: inactive

Results for CCC(/C=C1\Sc2ccc(OC)cc2N1CCO)=C\c1sc2ccc(OC)cc2[n+]1CCO ?
CCR6 antagonist: 67.6; APJ antagonist: inactive; CXCR6 block: inactive; GAA850 FXN act: inactive; APJ agonist: inactive; EBI2 antag: inactive

What do the screens show for `COc1ccc(-c2ccc(NS(=O)(=O)c3cc([N+](=O)[O-])c(C)c([N+](=O)[O-])c3)cc2)nn1`?
CCR6 antagonist: inactive; APJ antagonist: inactive; CXCR6 block: inactive; GAA850 FXN act: inactive; APJ agonist: inactive; EBI2 antag: inactive
